According to ChEMBL document CHEMBL3124940, “Design, synthesis and biological evaluation of D-ring opened galantamine analogs as multifunctional anti-Alzheimer agents” (Eur J Med Chem, 2014):

Tests used:
Acetylcholinesterase = Acetylcholinesterase (Electrophorus electricus, UniProt O42275); assay: Inhibition of electric eel AChE using acetylthiocholine iodide as substrate preincubated for 5 mins followed by substrate addition measured after 5 mins by Ellman's method
Cholinesterase = Cholinesterase (Equus caballus, UniProt P81908); assay: Inhibition of equine serum BChE using butyrylthiocholine iodide as substrate preincubated for 5 mins followed by substrate addition measured after 5 mins by Ellman's method
Outline: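 Ellman's method with equine serum BChE and butyrylthiocholine iodide; DTNB read-out at 412 nm, 25 °C. Phosphate buffer pH 8.0. At least five concentrations (normally 10^-4 to 10^-9 M), each in triplicate, to build the inhibition curve. Data are means of at least three determinations.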

[1] = Selectivity ratio of IC50 for electric eel AChE to IC50 for equine serum BChE
Outline: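 AChE is electric eel Type VI-S with acetylthiocholine; BChE is equine serum with butyrylthiocholine. At least five concentrations, each in triplicate. Ratio = IC50(AChE)/IC50(BChE).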

Sequence of Acetylcholinesterase (O42275 whole entry): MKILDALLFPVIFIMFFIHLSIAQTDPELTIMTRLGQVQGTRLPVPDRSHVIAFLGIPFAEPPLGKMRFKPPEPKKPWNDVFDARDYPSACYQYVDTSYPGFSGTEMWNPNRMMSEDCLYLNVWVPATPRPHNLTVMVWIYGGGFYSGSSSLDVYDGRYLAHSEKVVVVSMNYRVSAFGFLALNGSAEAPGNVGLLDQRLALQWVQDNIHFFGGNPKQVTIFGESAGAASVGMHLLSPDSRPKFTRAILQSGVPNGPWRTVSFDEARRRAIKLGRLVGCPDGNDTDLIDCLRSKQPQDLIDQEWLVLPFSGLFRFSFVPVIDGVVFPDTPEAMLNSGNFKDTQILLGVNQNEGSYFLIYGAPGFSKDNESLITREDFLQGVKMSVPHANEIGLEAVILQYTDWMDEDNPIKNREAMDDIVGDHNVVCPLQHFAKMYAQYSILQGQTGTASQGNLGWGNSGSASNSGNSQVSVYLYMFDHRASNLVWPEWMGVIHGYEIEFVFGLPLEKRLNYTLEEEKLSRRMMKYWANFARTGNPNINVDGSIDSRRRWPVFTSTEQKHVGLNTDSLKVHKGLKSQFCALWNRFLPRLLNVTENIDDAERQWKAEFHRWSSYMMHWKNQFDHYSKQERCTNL
Sequence of Cholinesterase (P81908 whole entry): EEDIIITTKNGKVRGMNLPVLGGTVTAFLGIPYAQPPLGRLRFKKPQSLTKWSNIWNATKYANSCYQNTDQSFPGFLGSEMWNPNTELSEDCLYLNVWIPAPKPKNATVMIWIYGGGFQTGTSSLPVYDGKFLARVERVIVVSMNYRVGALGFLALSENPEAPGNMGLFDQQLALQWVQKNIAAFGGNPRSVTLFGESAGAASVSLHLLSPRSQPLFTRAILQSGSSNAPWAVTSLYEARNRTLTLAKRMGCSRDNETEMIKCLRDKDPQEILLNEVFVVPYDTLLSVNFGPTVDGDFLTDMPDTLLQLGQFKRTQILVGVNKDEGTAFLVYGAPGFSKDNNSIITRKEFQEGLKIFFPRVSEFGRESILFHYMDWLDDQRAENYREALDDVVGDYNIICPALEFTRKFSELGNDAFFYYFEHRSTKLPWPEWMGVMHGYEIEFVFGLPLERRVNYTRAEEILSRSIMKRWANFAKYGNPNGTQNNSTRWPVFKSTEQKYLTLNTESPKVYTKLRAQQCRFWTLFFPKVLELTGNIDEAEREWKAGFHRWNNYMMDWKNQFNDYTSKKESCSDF

SMILES | IC50 (Acetylcholinesterase) | IC50 (Cholinesterase) | Ratio IC50 [1]
COc1ccc2c(c1)oc1cccc(CNCc3ccccc3)c12 | > 50 µM | 18.1 µM | –
CCN(C)Cc1cccc2oc3cc(OC)ccc3c12 | > 50 µM | – | –
CCNCc1cccc2oc3cc(OC)ccc3c12 | 18.9 µM | 22.2 µM | 0.85
